Results: ChEMBL document CHEMBL4196166 (J Med Chem, 2018)
Activity calls are given as the source filed them. The rule behind the calls is not given here.

Tests used:
Plasma kallikrein = Plasma kallikrein (Homo sapiens, UniProt P03952); assay: Inhibition of plasma kallikrein (unknown origin) at 10 nM to 33.3 uM after 30 mins by gel-based ABPP assay
Homo sapiens [1] = assay: Antimetastatic activity against human PSC xenografted in BALB/c nu/nu mouse co-implanted with human AsPC1 cells assessed as reduction in metastasis lesions in liver at 10 mg/kg/day, ip measured after 28 days post first dose by microscopic analysis; format: functional, organism-based
Outline: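 Female athymic BALB/c nu/nu mice, 6–8 weeks old. 1×10^6 AsPC-1 and 1×10^6 human pancreatic stellate cells in 50 µL PBS injected into the pancreatic tail. Treatment randomized on day 7 (n = 4/group) for 4 weeks: 10 mg/kg/day ip in 50 mM sodium acetate pH 5.5/10% DMSO/1% Kolliphor HS-15, or gemcitabine 75 mg/kg by oral gavage twice weekly, or vehicle. At kill, liver scored for visible macrometastases, fixed in formalin, and 4 µm sections stained with H&E. Chi-square test.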

Homo sapiens [2] = assay: Antitumor activity against human PSC xenografted in BALB/c nu/nu mouse co-implanted with human AsPC1 cells assessed as reduction in tumor volume at 10 mg/kg/day, ip measured after 28 days post first dose; format: functional, organism-based
Outline: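 Orthotopic AsPC-1 plus human stellate cell co-implant (1×10^6 each) in the pancreatic tail of female nude BALB/c nu/nu mice. From day 7, dosed for 4 weeks (n = 4/group) with 10 mg/kg/day ip in acetate pH 5.5/DMSO/Kolliphor vehicle, or gemcitabine 75 mg/kg gavage twice weekly. Tumors resected at 4 weeks after first injection and measured with calipers by two observers. Volume = 1/2(length×breadth×width). Mean ± SEM.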

[3] = target: T1, Epithelial sodium channel subunit gamma (Homo sapiens, UniProt P51170); assay: Inhibition of S-3969-stimulated recombinant human ENaC gamma subunit expressed in HEK293 cells at 10 uM preincubated for 5 mins followed by S-3969 stimulation by FLIPR assay; format: cell-based; conditions: hek293, 10 µM
T1 sequence (P51170 whole entry): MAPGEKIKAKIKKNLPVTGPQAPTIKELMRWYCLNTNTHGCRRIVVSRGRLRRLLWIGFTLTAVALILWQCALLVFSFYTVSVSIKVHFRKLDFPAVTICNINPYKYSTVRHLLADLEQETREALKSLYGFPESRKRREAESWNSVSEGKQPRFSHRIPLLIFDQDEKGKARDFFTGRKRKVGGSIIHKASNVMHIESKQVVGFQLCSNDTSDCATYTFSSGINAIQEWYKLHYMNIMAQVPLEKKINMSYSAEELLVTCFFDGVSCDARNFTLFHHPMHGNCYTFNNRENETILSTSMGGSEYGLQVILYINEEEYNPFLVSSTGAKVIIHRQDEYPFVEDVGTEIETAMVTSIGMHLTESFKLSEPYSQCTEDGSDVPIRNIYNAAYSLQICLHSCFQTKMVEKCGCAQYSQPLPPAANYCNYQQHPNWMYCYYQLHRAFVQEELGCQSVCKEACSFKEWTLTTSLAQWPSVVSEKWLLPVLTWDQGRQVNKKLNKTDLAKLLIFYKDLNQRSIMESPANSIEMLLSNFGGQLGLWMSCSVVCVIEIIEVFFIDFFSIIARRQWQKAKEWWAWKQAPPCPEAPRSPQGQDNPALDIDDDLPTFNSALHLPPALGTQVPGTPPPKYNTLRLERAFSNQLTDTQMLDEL
Outline: (§1)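 HEK-293 cells transfected with human ENaC α, β and γ cDNA together, plated at 20 000 cells/well, incubated overnight at 37 °C. Loaded with membrane-potential red dye for 30 min at 37 °C. Compound preincubated 5 min in HEPES-buffered salt solution (pH 7.4, 0.3% DMSO), then stimulated with 1 µM S-3969, read on FLIPR. Signal normalized to agonist alone (100%) and agonist plus 30 µM benzamil (0%). n = 4 wells.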

[4] = target: T2, Epithelial sodium channel subunit alpha (Homo sapiens, UniProt P37088); assay: Inhibition of S-3969-stimulated recombinant human ENaC alpha subunit expressed in HEK293 cells at 10 uM preincubated for 5 mins followed by S-3969 stimulation by FLIPR assay; format: cell-based; conditions: hek293, 10 µM; outline: as §1
T2 sequence (P37088 whole entry): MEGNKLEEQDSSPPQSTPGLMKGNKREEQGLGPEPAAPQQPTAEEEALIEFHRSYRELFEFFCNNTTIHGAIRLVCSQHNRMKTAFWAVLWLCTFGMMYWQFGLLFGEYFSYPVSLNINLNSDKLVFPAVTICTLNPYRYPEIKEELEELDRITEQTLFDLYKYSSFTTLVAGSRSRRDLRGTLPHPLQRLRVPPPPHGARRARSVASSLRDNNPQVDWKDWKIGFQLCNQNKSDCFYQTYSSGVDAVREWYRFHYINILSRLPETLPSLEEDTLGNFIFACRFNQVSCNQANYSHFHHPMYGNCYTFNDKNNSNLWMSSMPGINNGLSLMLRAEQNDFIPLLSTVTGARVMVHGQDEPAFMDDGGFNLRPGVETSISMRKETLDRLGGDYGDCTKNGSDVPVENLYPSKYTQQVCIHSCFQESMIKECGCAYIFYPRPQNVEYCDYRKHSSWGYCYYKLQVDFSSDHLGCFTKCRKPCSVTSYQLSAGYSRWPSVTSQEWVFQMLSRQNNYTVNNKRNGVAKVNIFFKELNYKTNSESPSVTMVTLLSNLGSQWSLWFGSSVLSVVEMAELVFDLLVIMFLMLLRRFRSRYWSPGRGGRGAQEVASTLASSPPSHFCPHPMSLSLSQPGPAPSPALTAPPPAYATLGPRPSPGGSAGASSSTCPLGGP

[5] = target: T3, Epithelial sodium channel subunit beta (Homo sapiens, UniProt P51168); assay: Inhibition of S-3969-stimulated recombinant human ENaC beta subunit expressed in HEK293 cells at 10 uM preincubated for 5 mins followed by S-3969 stimulation by FLIPR assay; format: cell-based; conditions: hek293, 10 µM; outline: as §1
T3 sequence (P51168 whole entry): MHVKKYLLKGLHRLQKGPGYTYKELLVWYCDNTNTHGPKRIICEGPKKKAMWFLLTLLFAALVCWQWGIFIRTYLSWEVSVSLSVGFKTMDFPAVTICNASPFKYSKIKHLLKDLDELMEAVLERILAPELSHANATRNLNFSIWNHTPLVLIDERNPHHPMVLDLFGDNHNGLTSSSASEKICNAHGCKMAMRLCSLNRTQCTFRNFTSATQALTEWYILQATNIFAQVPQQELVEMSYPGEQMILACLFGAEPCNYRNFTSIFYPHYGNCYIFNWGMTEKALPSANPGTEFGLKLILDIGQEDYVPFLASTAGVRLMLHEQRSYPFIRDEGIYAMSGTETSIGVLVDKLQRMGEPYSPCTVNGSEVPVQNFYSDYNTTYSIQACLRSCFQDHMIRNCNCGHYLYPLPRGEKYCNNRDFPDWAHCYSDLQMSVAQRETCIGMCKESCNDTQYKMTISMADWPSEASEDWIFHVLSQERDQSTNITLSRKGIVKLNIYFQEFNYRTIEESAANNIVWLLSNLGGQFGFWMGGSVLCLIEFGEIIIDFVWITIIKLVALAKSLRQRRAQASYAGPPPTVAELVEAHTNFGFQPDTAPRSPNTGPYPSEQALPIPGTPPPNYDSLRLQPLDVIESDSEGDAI

Chain of Plasma kallikrein (P03952 20-390 limits assumed): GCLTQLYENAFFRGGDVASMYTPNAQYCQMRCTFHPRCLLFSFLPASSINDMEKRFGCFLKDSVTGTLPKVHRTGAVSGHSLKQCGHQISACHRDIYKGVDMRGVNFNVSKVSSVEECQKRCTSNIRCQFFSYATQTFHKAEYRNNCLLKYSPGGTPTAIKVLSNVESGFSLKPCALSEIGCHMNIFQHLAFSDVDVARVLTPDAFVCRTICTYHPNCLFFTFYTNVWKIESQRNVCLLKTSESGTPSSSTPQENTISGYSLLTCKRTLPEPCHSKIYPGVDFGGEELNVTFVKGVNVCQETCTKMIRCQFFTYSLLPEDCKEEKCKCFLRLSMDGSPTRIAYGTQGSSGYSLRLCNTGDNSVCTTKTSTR
Chain of Plasma kallikrein (P03952 391-638 limits assumed): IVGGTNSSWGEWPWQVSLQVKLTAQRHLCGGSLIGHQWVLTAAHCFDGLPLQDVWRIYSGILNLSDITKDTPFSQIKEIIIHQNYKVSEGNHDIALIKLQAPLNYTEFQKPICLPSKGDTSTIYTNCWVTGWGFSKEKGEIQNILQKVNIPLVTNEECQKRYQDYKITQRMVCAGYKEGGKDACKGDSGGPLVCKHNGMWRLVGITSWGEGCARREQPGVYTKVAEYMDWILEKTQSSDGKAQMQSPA

Row | Compound | inhibition (Plasma kallikrein) | Activity (Homo sapiens [1]) | Activity (Homo sapiens [2]) | inhibition (INH) [3] | inhibition (INH) [4] | inhibition (INH) [5]
1 | COc1ncc(-c2nc(C(=O)NC(=N)N)c(N)nc2N2CCCCCC2)cn1 | Active | Active | Active | – | – | –
2 | N=C(N)NC(=O)c1nc(-c2cc3ccccc3o2)c(N2CCCCCC2)nc1N | Active | Active | Active | Not Active | Not Active | Not Active
3 | N=C(N)NC(=O)c1nc(Cl)c(N2CCCCCC2)nc1N [N,N-HEXAMETHYLENEAMILORIDE] | – | – | – | Not Active | Not Active | Not Active
